From ChEMBL document CHEMBL1133693, “Peptide and peptide mimetic inhibitors of antigen presentation by HLA-DR class II MHC molecules. Design, structure-activity relationships, and X-ray crystal structures” (J Med Chem, 2000)
Starred links: 1 amine or outer side, 2 acyl side, 3 side chain; linkers in the order of their positions; H or OH if unused. Non-standard residues stand in square brackets, D forms with d. Residues, ends and D or L forms follow the SMILES beside them. *: point of attachment. X11 = O=C([C@H](N[*:1])[C@H](O)[C@@H](O)[C@@H](O)CO)[*:2]; X3 = O=C([C@@H](N[*:1])[C@H](O)[C@H](O)[C@@H](O)CO)[*:2]; X10 = O=C([C@H](Cc1ccc2c(c1)OCO2)N[*:1])[*:2]; X4 = O=C([C@H](CC1CC2CCC1CC2)N[*:1])[*:2]; X5 = CC1CCC(C[C@@H](N[*:1])C(=O)[*:2])CC1; X6 = CC1CCC(C[C@H](N[*:1])C(=O)[*:2])CC1; Phe(3-F) = N[C@@H](Cc1cccc(F)c1)C(=O)O; Phe(3-I) = N[C@@H](Cc1cccc(I)c1)C(=O)O; NMeCha = CN[C@@H](CC1CCCCC1)C(=O)O; NMeR = CN[C@@H](CCCNC(=N)N)C(=O)O; Cha = N[C@@H](CC1CCCCC1)C(=O)O; NMeM = CN[C@@H](CCSC)C(=O)O; NMeS = CN[C@@H](CO)C(=O)O; NHCH(CH2OH)2 = OCC(CO)N*; NMeA = CN[C@@H](C)C(=O)O; Nle = CCCC[C@H](N)C(=O)O; NHCH2CH2OH = OCCN*

Experiments:
[1] = test system: T-cell; test: T-cell inhibitory potency relative to the IC50 of a(Cha)AAAKTAAAAa-NH2 in MHC class II DRB1*0401; type: functional, Homo sapiens
[2] = test system: T-cell; test: T-cell inhibitory potency relative to the IC50 of a(Cha)AAAKTAAAAa-NH2 iMHC class II DRB1*0101; type: functional, Homo sapiens
[3] = Mean relative potency is the ratio of potencies of 'Ac-(Cha)RAMASL-NH2' and compound, to inhibit MHC class II DRB1*0101
In short: (§1)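 Scintillation proximity competition assay. Test compounds competed against the radioligand, and bound counts were read by scintillation. Ac-(Cha)RAMASL-NH2 was run as standard competitor in every run. Potency is the ratio of standard IC50 to compound IC50.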

[4] = Mean relative potency is the ratio of potencies of 'Ac-(Cha)RAMASL-NH2' and compound, to inhibit MHC class II DRB1*0401; in short: as §1
[5] = target: Cathepsin B (Bos taurus) (UniProt P07688); test: Percent of original compound remaining with cathepsin B after incubation for 4 hrs was determined by HPLC

| SMILES | Mean relative potency [3] | Mean relative potency [4] | % remaining [5] | T-cell inhibition [1] | T-cell inhibition [2] |
| --- | --- | --- | --- | --- | --- |
| CSCC[C@H](NC(=O)[C@H](c1ccccc1)N(C)C(=O)[C@H](CCCN=C(N)N)NC(=O)[C@H](CC1CCCCC1)NC(C)=O)C(=O)N(C)[C@@H](C)C(=O)N[C@@H](CO)C(=O)N[C@H](C(N)=O)C(C)(C)C |  |  |  | 2.5 | 7.8 |
| CSCC[C@H](NC(=O)[C@@H]1Cc2ccccc2CN1C(=O)[C@H](CCCN=C(N)N)NC(=O)[C@H](CC1CCCCC1)NC(C)=O)C(=O)N(C)[C@@H](C)C(=O)N[C@@H](CO)C(=O)N(C)[C@@H](C)C(N)=O |  |  |  | 1.5 | 0.86 |
| CSCC[C@H](NC(=O)[C@H](c1ccccc1)N(C)C(=O)[C@H](CCCN=C(N)N)NC(=O)[C@H](CC1CCCCC1)NC(C)=O)C(=O)N[C@@H](C)C(=O)N[C@@H](CO)C(=O)N[C@H](C(N)=O)C(C)(C)C |  |  |  | 3.2 | 5.37 |
| CSCC[C@H](NC(=O)[C@@H](NC(=O)[C@H](CCCN=C(N)N)NC(=O)[C@H](CC1CCCCC1)NC(C)=O)C(C)(C)C)C(=O)N(C)[C@@H](C)C(=O)N[C@@H](CO)C(=O)N[C@H](C(N)=O)C(C)(C)C |  |  |  | 1.5 | 2.9 |
| CC[C@@H](C)[C@H](NC(=O)[C@H](C)NC(=O)[C@H](CCCN=C(N)N)NC(=O)[C@H](CC1CCCCC1)NC(C)=O)C(=O)N[C@@H](C)C(=O)N[C@@H](CO)C(=O)N[C@@H](CC(C)C)C(N)=O | 0.36 | 1.01 |  |  |  |
| CSCC[C@H](NC(=O)[C@H](C)NC(=O)[C@H](CCCN=C(N)N)NC(=O)[C@H](CC1CCCCC1)NC(C)=O)C(=O)N1CCC[C@@H]1C(=O)N[C@@H](CO)C(=O)N[C@@H](CC(C)C)C(N)=O | 1.37 | 0.7 |  |  |  |
| CSCC[C@H](NC(=O)[C@H](C)NC(=O)[C@H](CCCN=C(N)N)NC(=O)[C@H](CC1CCCCC1)NC(C)=O)C(=O)N[C@H](C)C(=O)N[C@@H](CO)C(=O)N(C)[C@@H](CC(C)C)C(N)=O | 0.85 | 0.77 | 0% |  |  |
| CC(=O)N[C@@H](CC1CCCCC1)C(=O)N[C@@H](CCCN=C(N)N)C(=O)N[C@@H](C)C(=O)N[C@@H](CC(C)C)C(=O)N[C@@H](C)C(=O)N[C@@H](CO)C(=O)N[C@@H](CC(C)C)C(N)=O (Ac-[Cha]RALASL-NH2) | 0.55 | 0.54 |  |  |  |
| CSCC[C@@H](C(=O)N[C@@H](C)C(=O)N[C@@H](CO)C(=O)N[C@@H](CC(C)C)C(N)=O)N(C)C(=O)[C@H](C)NC(=O)[C@H](CCCN=C(N)N)NC(=O)[C@H](CC1CCCCC1)NC(C)=O (Ac-[Cha]RA[NMeM]ASL-NH2) | 0.046 | 0.005 |  |  |  |
| CCCC[C@H](NC(=O)[C@H](C)NC(=O)[C@H](CCCN=C(N)N)NC(=O)[C@H](CC1CCCCC1)NC(C)=O)C(=O)N[C@@H](C)C(=O)N[C@@H](CO)C(=O)N[C@@H](CC(C)C)C(N)=O (Ac-[Cha]RA[Nle]ASL-NH2) | 0.77 | 0.4 |  |  |  |
| CSCC[C@H](NC(=O)[C@H](CCSC)NC(=O)[C@H](CCCN=C(N)N)NC(=O)[C@H](CC1CCCCC1)NC(C)=O)C(=O)N[C@@H](C)C(=O)N[C@@H](CO)C(N)=O (Ac-[Cha]RMMAS-NH2) | 1.38 | 0.85 |  |  |  |
| CSCC[C@H](NC(=O)[C@H](CCCN=C(N)N)NC(=O)[C@H](CC1CCCCC1)NC(C)=O)C(=O)N[C@@H](CCSC)C(=O)N[C@H](C=O)[C@H](O)[C@H](O)[C@@H](O)CO (Ac-[Cha]RMM[X3]-aldehyde) | 0.12 | 0.16 |  |  |  |
| CSCC[C@H](NC(=O)[C@H](C)NC(=O)[C@H](CCCN=C(N)N)N(C)C(=O)[C@H](CC1CCCCC1)NC(C)=O)C(=O)N[C@@H](C)C(=O)N[C@@H](CO)C(=O)N[C@@H](CC(C)C)C(N)=O (Ac-[Cha][NMeR]AMASL-NH2) | 0.001 | 0.001 |  |  |  |
| CSCC[C@H](NC(=O)[C@H](C)NC(=O)[C@H](CCCN=C(N)N)NC(=O)[C@H](CC1CCCCC1)N(C)C(C)=O)C(=O)N[C@@H](C)C(=O)N[C@@H](CO)C(=O)N[C@@H](CC(C)C)C(N)=O (Ac-[NMeCha]RAMASL-NH2) | 0.25 | 0.67 |  |  |  |
| CSCC[C@H](NC(=O)[C@H](C)NC(=O)[C@H](CCCN=C(N)N)NC(=O)[C@@H](CC1CCC(C)CC1)NC(C)=O)C(=O)N[C@@H](C)C(=O)N[C@@H](CO)C(=O)N[C@@H](CC(C)C)C(N)=O (some centres not stated) (Ac-[X5]RAMASL-NH2) | 1.17 | 0.93 |  |  |  |
| CSCC[C@H](NC(=O)[C@H](C)NC(=O)[C@H](CCCN=C(N)N)NC(=O)[C@H](CC1CC2CCC1C2)NC(C)=O)C(=O)N[C@@H](C)C(=O)N[C@@H](CO)C(=O)N[C@@H](CC(C)C)C(N)=O (stereo in doubt; 2) | 0.52 | 1.71 |  |  |  |

Now from value to compound, other results behind:

| Mean relative potency [3] | Mean relative potency [4] | % remaining [5] | SMILES | T-cell inhibition [1] | T-cell inhibition [2] |
| --- | --- | --- | --- | --- | --- |
| 1.31 | 1.53 |  | CSCC[C@H](NC(=O)[C@H](C)NC(=O)[C@H](CCCN=C(N)N)NC(=O)[C@@H](CC1CC2CCC1C2)NC(C)=O)C(=O)N[C@@H](C)C(=O)N[C@@H](CO)C(=O)N[C@@H](CC(C)C)C(N)=O (some centres not stated) |  |  |
| 0.55 | 1.08 |  | CSCC[C@H](NC(=O)[C@H](C)NC(=O)[C@H](CCCN=C(N)N)NC(=O)[C@H](CC1CCCCC1)NC(C)=O)C(=O)N1CCCC[C@@H]1C(=O)N[C@@H](CO)C(=O)N[C@@H](CC(C)C)C(N)=O |  |  |
| 1.4 | 1.6 |  | CSCC[C@H](NC(=O)[C@H](C)NC(=O)[C@H](CCCN=C(N)N)NC(=O)[C@H](CC1CCCCC1)NC(C)=O)C(=O)N[C@H](C)C(=O)N[C@@H](CO)C(=O)N[C@@H](CC(C)C)C(=O)N(C)C |  |  |
| 1.64 | 1.46 |  | CSCC[C@H](NC(=O)[C@H](C)NC(=O)[C@H](CCCN=C(N)N)NC(=O)[C@H](CC1CCCCC1)NC(C)=O)C(=O)N[C@H](C)C(=O)N[C@@H](CO)C(=O)N[C@H](C(N)=O)C(C)(C)C |  |  |
| 0.5 | 0.97 |  | CSCC[C@H](NC(=O)[C@H](C)NC(=O)[C@H](CCCN=C(N)N)NC(=O)[C@H](CC1CCCCC1)NC(C)=O)C(=O)N[C@@H](C)C(=O)N(C)[C@@H](CO)C(=O)N[C@@H](CC(C)C)C(N)=O (Ac-[Cha]RAMA[NMeS]L-NH2) |  |  |
| 0.59 | 0.15 |  | CSCC[C@H](NC(=O)[C@H](CCSC)NC(=O)[C@H](CCCN=C(N)N)NC(=O)[C@H](CC1CCCCC1)NC(C)=O)C(=O)N[C@@H](C)C(N)=O (Ac-[Cha]RMMA-NH2) |  |  |
| 0.33 | 1.04 |  | CSCC[C@H](NC(=O)[C@H](CCSC)NC(=O)[C@H](CCCN=C(N)N)NC(=O)[C@H](CC1CCCCC1)NC(C)=O)C(=O)N[C@@H](C)C(=O)NCCO (Ac-[Cha]RMMA-NHCH2CH2OH) |  |  |
| 0.68 | 1.55 |  | CSCC[C@H](NC(=O)[C@H](CCSC)NC(=O)[C@H](CCCN=C(N)N)NC(=O)[C@H](CC1CCCCC1)NC(C)=O)C(=O)N[C@@H](C)C(=O)NC(CO)CO (Ac-[Cha]RMMA-{NHCH(CH2OH)2}) |  |  |
| 1.05 | 0.88 |  | CSCC[C@H](NC(=O)[C@H](CCSC)NC(=O)[C@H](CCCN=C(N)N)NC(=O)[C@H](CC1CCCCC1)NC(C)=O)C(=O)N[C@@H](C)C(=O)N[C@@H](CO)C(=O)N[C@@H](CC(C)C)C(N)=O (Ac-[Cha]RMMASL-NH2) |  |  |
| 0.5 | 0.81 |  | CSCC[C@H](NC(=O)[C@H](CCCN=C(N)N)NC(=O)[C@H](CC1CCCCC1)NC(C)=O)C(=O)N[C@@H](CCSC)C(=O)N[C@@H](C=O)[C@H](O)[C@@H](O)[C@@H](O)CO (Ac-[Cha]RMM[X11]-aldehyde) |  |  |
| 1.02 | 0.56 |  | CSCC[C@H](NC(=O)[C@H](C)N(C)C(=O)[C@H](CCCN=C(N)N)NC(=O)[C@H](CC1CCCCC1)NC(C)=O)C(=O)N[C@@H](C)C(=O)N[C@@H](CO)C(=O)N[C@@H](CC(C)C)C(N)=O (Ac-[Cha]R[NMeA]MASL-NH2) |  |  |
| 0.17 | 1.19 |  | CSCC[C@H](NC(=O)[C@H](C)NC(=O)[C@H](CCCN=C(N)N)NC(=O)[C@H](Cc1cccc(F)c1)NC(C)=O)C(=O)N[C@@H](C)C(=O)N[C@@H](CO)C(=O)N[C@@H](CC(C)C)C(N)=O (Ac-[Phe(3-F)]RAMASL-NH2) |  |  |
| 0.61 | 1.56 |  | CSCC[C@H](NC(=O)[C@H](C)NC(=O)[C@H](CCCN=C(N)N)NC(=O)[C@H](Cc1cccc(I)c1)NC(C)=O)C(=O)N[C@@H](C)C(=O)N[C@@H](CO)C(=O)N[C@@H](CC(C)C)C(N)=O (Ac-[Phe(3-I)]RAMASL-NH2) |  |  |
| 0.68 | 1.22 |  | CSCC[C@H](NC(=O)[C@H](C)NC(=O)[C@H](CCCN=C(N)N)NC(=O)[C@H](CC1CC2CCC1CC2)NC(C)=O)C(=O)N[C@@H](C)C(=O)N[C@@H](CO)C(=O)N[C@@H](CC(C)C)C(N)=O (some centres not stated) (Ac-[X4]RAMASL-NH2) |  |  |
| 1.37 | 1.71 |  | CSCC[C@H](NC(=O)[C@H](C)NC(=O)[C@H](CCCN=C(N)N)NC(=O)[C@H](CC1CCC(C)CC1)NC(C)=O)C(=O)N[C@@H](C)C(=O)N[C@@H](CO)C(=O)N[C@@H](CC(C)C)C(N)=O (some centres not stated) (Ac-[X6]RAMASL-NH2) |  |  |
| 1.31 | 1.65 |  | CSCC[C@H](NC(=O)[C@H](C)NC(=O)[C@H](CCCN=C(N)N)NC(=O)[C@H](Cc1ccc2c(c1)OCO2)NC(C)=O)C(=O)N[C@@H](C)C(=O)N[C@@H](CO)C(=O)N[C@@H](CC(C)C)C(N)=O (Ac-[X10]RAMASL-NH2) |  |  |
| 0.96 | 0.92 |  | CSCC[C@H](NC(=O)[C@H](C)NC(=O)[C@H](CCCN=C(N)N)NC(=O)[C@H](CC1CC2CCC1C2)NC(C)=O)C(=O)N[C@@H](C)C(=O)N[C@@H](CO)C(=O)N[C@@H](CC(C)C)C(N)=O (stereo in doubt; 6) |  |  |
